For 9 compounds, IC50 and Activity results are on record in ChEMBL document CHEMBL1152660, “Structural analogues of diosgenyl saponins: synthesis and anticancer activity” (Bioorg Med Chem, 2009).

Each structure is given as a SMILES string. The source made the active and inactive calls. No cut-off for these calls is given here.

One test concerns MCF7 (human). The test can be described thus: Cytotoxicity against human MCF7 cells after 72 hrs by MTT assay. The following applies: MCF7, 72 h. A general note: Tetrazolium assays rely on reduction of a dye to a coloured formazan, in cell work by metabolically active cells.
The test system of another test is HeLa. Nature of the test: Cytotoxicity against human HeLa cells at 50 uM after 72 hrs by MTT assay. It counts as functional, cell-based. In outline:
(§1)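 The MTT proliferation assay used MCF-7 or HeLa cells at 2000 per well in DMEM with 10% FBS at 37 °C and 5% CO2, with a 3-day exposure to DMSO-dissolved analogues diluted in medium. Compounds were tested up to the top concentration. A490 at that concentration is reported as percent of the absorbance of untreated cells.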

The test system of the next test is HeLa (human). Nature of the test: Cytotoxicity against human HeLa cells after 72 hrs by MTT assay.
The next test relates to MCF7. The test can be described thus: Cytotoxicity against human MCF7 cells at 50 uM after 72 hrs by MTT assay. It counts as functional. The method in brief:
as §1

In the case of `C[C@@H]1CC[C@@]2(OC1)O[C@H]1C[C@H]3[C@@H]4CC=C5C[C@@H](O[C@@H]6O[C@H](CO)[C@@H](O[C@@H]7O[C@@H](C)[C@H](O)[C@@H](O)[C@H]7O)[C@H](O)[C@H]6NC(=O)c6cc([N+](=O)[O-])cc([N+](=O)[O-])c6)CC[C@]5(C)[C@H]4CC[C@]3(C)[C@H]1[C@@H]2C`, the IC50 (usually the midpoint of a concentration-inhibition curve) in the test on MCF7 (human) was found to be 39.5 µM. Besides, the result in the test with HeLa was inactive.
As to `C[C@@H]1CC[C@@]2(OC1)O[C@H]1C[C@H]3[C@@H]4CC=C5C[C@@H](O[C@@H]6O[C@H](CO)[C@@H](O[C@@H]7O[C@@H](C)[C@H](O)[C@@H](O)[C@H]7O)[C@H](O)[C@H]6NC(=O)c6cccc([N+](=O)[O-])c6)CC[C@]5(C)[C@H]4CC[C@]3(C)[C@H]1[C@@H]2C`, the values for the IC50 in the test with HeLa (human) and with MCF7 (human) were 39.4 µM and 22.8 µM, respectively.
The corresponding values for `COc1cccc2c1C(=O)c1c(O)c3c(c(O)c1C2=O)C[C@@](O)(C(=O)CO)C[C@@H]3O[C@H]1C[C@H](N)[C@H](O)[C@H](C)O1` [DOXORUBICIN] are 1.03 µM and 0.73 µM.
The corresponding values for `C[C@@H]1CC[C@@]2(OC1)O[C@H]1C[C@H]3[C@@H]4CC=C5C[C@@H](O[C@@H]6O[C@H](CO)[C@@H](O)[C@H](O)[C@H]6NC(=O)c6ccccc6)CC[C@]5(C)[C@H]4CC[C@]3(C)[C@H]1[C@@H]2C` are 18 µM and 19.4 µM.
As for `C[C@@H]1CC[C@@]2(OC1)O[C@H]1C[C@H]3[C@@H]4CC=C5C[C@@H](O[C@@H]6O[C@H](CO)[C@@H](O[C@@H]7O[C@@H](C)[C@H](O)[C@@H](O)[C@H]7O)[C@H](O)[C@H]6NC(=O)c6ccccc6)CC[C@]5(C)[C@H]4CC[C@]3(C)[C@H]1[C@@H]2C`, in the test on MCF7 (human), the half-maximal inhibitory concentration (IC50) is above 50 µM. Further, the result in the test on HeLa was inactive. Besides, the Activity with MCF7 is 68%.
As to `C[C@@H]1CC[C@@]2(OC1)O[C@H]1C[C@H]3[C@@H]4CC=C5C[C@@H](O[C@@H]6O[C@H](CO)[C@@H](O[C@@H]7O[C@@H](C)[C@H](O)[C@@H](O)[C@H]7O)[C@H](O)[C@H]6NC(=O)CCCCC6CCSS6)CC[C@]5(C)[C@H]4CC[C@]3(C)[C@H]1[C@@H]2C` (mixture of isomers), the IC50 was determined as 39.9 µM in the test on HeLa (human) and 18.8 µM in the test with MCF7 (human).
In the case of `C[C@@H]1CC[C@@]2(OC1)O[C@H]1C[C@H]3[C@@H]4CC=C5C[C@@H](O[C@@H]6O[C@H](CO)[C@@H](O)[C@H](O)[C@H]6NC(=O)CCCCC6CCSS6)CC[C@]5(C)[C@H]4CC[C@]3(C)[C@H]1[C@@H]2C` (stereo partly drawn) [ALPHA LIPOYL], the IC50 stood at 7.3 µM in the test on HeLa (human) and 6.9 µM in the test on MCF7 (human).
In the same order, the values of `C[C@@H]1CC[C@@]2(OC1)O[C@H]1C[C@H]3[C@@H]4CC=C5C[C@@H](O[C@@H]6O[C@H](CO)[C@@H](O)[C@H](O)[C@H]6NC(=O)c6cccc([N+](=O)[O-])c6)CC[C@]5(C)[C@H]4CC[C@]3(C)[C@H]1[C@@H]2C` are 16.1 µM and 13.6 µM.
The corresponding values for `C[C@@H]1CC[C@@]2(OC1)O[C@H]1C[C@H]3[C@@H]4CC=C5C[C@@H](O[C@@H]6O[C@H](CO)[C@@H](O)[C@H](O)[C@H]6NC(=O)c6cc([N+](=O)[O-])cc([N+](=O)[O-])c6)CC[C@]5(C)[C@H]4CC[C@]3(C)[C@H]1[C@@H]2C` are 21 µM and 18.7 µM.
